The species named for test [1] is Rattus norvegicus. The test is described as follows: Tested for formation of compound upon incubation of compound 15 for 30 minutes with rat liver subcellular fractions in oxic condition in the absence of cofactor. The format is functional. In outline:
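Phenobarbital-induced rat liver S-9, microsomal or cytosolic fraction with 5 mM cofactor (NADPH, NADH, benzaldehyde or 2-hydroxypyrimidine) or none. Substrate 2.5 mM final, added from methanol/water 50:50. Hypoxic vials purged with nitrogen 15–20 min. 30 min at 37 °C, quenched with ice-cold methanol. Ketone metabolite by HPLC at 254 nm as percent of equimolar substrate.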

The species entered for test [2] is Rattus norvegicus. Nature of the test: Percent inhibition of formation of compound upon incubation of 15 with phenobarbit-induced rat liver microsomal fraction in oxic condition in presence of pCMBA at a concentration of 2 mM. The class given is functional. In outline:
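Phenobarbital-induced rat liver microsomes; inhibitors SKF-525A (in methanol) or pCMBA (in DMF) at 0–4 mM final. pCMBA preincubated 30 min before NADPH; SKF-525A incubated 15 min with microsomes and NADPH. Hypoxic samples nitrogen-purged. Substrate 2.5 mM added, 30 min at 37 °C. Ketone metabolite by HPLC at 254 nm as percent of substrate; % inhibition relative to no inhibitor. Mean of two experiments.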

For one molecule, Formation and inhibition results are on record in ChEMBL document CHEMBL1145922, “1,2-benzisoxazole phosphorodiamidates as novel anticancer prodrugs requiring bioreductive activation” (J Med Chem, 2003).

One may read the inhibition as the percentage by which the read-out fell short of the control.

Turning to `CCC(=O)c1ccccc1O`, in the test filed under Rattus norvegicus [1], the Formation stood at 0.5%. The inhibition in the test listed under Rattus norvegicus [2] is 99%.
